Only some compounds are listed: those with a hit (about 2.2% of all), similar ones and a draw of the others.
NS3 helicase inh = HCV NS3 helicase inhibition; AID 1800; 0.56% of 290,000 active; NS3 helicase DNA unwinding, Cy5 molecular beacon fluorescence; inhibition, % at 10.9 µM;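 active = inhibition above the mean of all tested compounds plus 3 SD, set per campaign, cut at about 35% in these data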;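 also: 0% = DMSO wells and 100% = thioflavine S control wells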
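assay system = NS3 helicase fragment of HCV | buffer or medium = MOPS pH 6.5, MgCl2, DTT, Tween20, BSA | timing = 60 min unwinding reaction at 25 °C after ATP addition | signal = Cy5 beacon fluorescence read at start and 1 h | read-out basis = % inhibition of unwinding | control set = low DMSO, high thioflavine S at 110 µM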
DAGLB inhibitor = blocks human DAGLB lipase activity; inhibition, % at 5.17 µM; 0.059% of 340,000 active; AID 504411; HEK293T DAGLB membrane lysate, EnzChek fluorogenic substrate; in the data active = inhibition above about 34%;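 also: 0% = enzyme with vehicle and 100% = wells lacking enzyme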
GPR7 antag = antagonists of human GPR7 (neuropeptides B/W receptor 1) | 1.1% of 290,000 active | P48145 | inhibition, % at 4.4 µM | GPR7-expressing cells, fluorescence antagonist assay; in the data active = inhibition above about 16%, passing the limit was not always enough;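 also: cells stimulated with the agonist NPW; 0% = agonist with vehicle and 100% = vehicle without agonist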
DNA FID counter-1 = displaces DNA intercalator in HCV helicase counter-screen. DNA fluorescent intercalator displacement, fluorescence. inhibition, % at 7.9 µM. 0.17% of 290,000 active. AID 1845;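 also: 0% = vehicle and 100% = reference compound; higher means more ethidium bromide displaced from hairpin DNA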
GRK2 inh = blocks RNA aptamer binding to human GRK2; bead flow cytometry, FAM-aptamer displacement from GRK2; inhibition of aptamer binding, % at 10 µM; 0.59% of 330,000 active;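 active = inhibition of aptamer binding above 40%, roughly 3 SD of noise, on plates passing a quality check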;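 also: median bead fluorescence of bound FAM aptamer so fluorescent compounds give negative values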
Target sequence (P25098 whole entry, looked up): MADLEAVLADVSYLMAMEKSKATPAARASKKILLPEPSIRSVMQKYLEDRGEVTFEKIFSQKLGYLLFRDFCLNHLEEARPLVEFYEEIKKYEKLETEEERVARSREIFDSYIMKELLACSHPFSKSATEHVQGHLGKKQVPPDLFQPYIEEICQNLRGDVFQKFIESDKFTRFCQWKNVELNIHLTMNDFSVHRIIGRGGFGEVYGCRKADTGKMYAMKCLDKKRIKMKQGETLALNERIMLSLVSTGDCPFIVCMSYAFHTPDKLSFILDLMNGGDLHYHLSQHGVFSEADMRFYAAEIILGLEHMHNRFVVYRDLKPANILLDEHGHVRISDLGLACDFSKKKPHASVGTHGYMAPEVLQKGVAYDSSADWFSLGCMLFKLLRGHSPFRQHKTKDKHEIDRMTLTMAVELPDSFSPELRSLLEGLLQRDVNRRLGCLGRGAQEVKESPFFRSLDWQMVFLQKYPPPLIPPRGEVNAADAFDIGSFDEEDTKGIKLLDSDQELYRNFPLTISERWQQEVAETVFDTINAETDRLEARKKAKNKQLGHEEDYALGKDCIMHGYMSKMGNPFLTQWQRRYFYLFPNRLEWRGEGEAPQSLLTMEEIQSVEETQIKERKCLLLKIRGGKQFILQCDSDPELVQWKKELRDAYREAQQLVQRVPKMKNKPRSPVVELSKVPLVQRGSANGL
HCV core dimer = HCV core protein dimerization inhibition; TR-FRET GST/Flag-core106 dimerization, 1536-well; inhibition, % at 5 µM; 0.33% of 300,000 active; AID 1899;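 active = inhibition above the mean of all tested compounds plus 3 SD, set per screening campaign, cut at about 45% in these data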
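System: GST/Flag-tagged HCV core106 proteins. Incubation: compound-protein-antibody incubation 4 h at 22.5 °C. Technique: HTRF with 340 nm excitation, 617/671 nm emission. Medium: KF-containing HEPES buffer, pH 7.45, DTT, CHAPS, BSA. Read-out: inhibition (%) from 671 over 617 nm ratio. Also added: Eu(K)-anti-GST 90 ng/mL plus XL665-anti-Flag 1 µg/mL.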
NS3 hel confirm = confirmation of Hepatitis C virus NS3 helicase inhibitors | shares compounds with NS3 helicase inh | NS3 helicase DNA unwinding, Cy5 molecular beacon fluorescence | inhibition, % at 10.9 µM | 31% of 1,600 active | AID 1943;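 active = inhibition above the mean of all tested compounds plus 3 SD, cutoff set per campaign, cut at about 36% in these data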
DNA FID counter-2 = counter-screen for HCV NS3 helicase inhibitors: DNA intercalator displacement. 4% of 1,600 active. shares compounds with NS3 helicase inh. DNA fluorescent intercalator displacement, fluorescence. inhibition, % at 7.9 µM;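 also: 0% = vehicle and 100% = reference compound; higher means more displacement of ethidium bromide from the DNA hairpin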
FID counter DR = displaces fluorescent intercalator from DNA, HCV helicase counter-screen; IC50, µM; shares compounds with NS3 helicase inh; 120 tested, under 10 active; fluorescent intercalator displacement from DNA, fluorescence; call rule not given here
* marks the source's active call; other numbers are inactive results. Rule as the data show it, unless noted: active = inhibition above about 37%; inactive = the rest.

Results for COCCn1c(=S)[nH]c2ccc(N(C)C)cc2c1=O ?
NS3 helicase inh: 39*; DAGLB inhibitor: 1; GPR7 antag: -5; DNA FID counter-1: -2; GRK2 inh: 1; HCV core dimer: -10; NS3 hel confirm: -9; DNA FID counter-2: 6

Results for CN1C(=CC=C2C=C(I)C(=O)C(I)=C2)C(C)(C)c2ccccc21 ?
NS3 helicase inh: -5; DAGLB inhibitor: 7; GPR7 antag: -2; DNA FID counter-1: -25

Results for O=C(Nc1ccc(Cl)cc1)Nc1ccc2c(c1)OCO2 ?
NS3 helicase inh: 9; DAGLB inhibitor: -1; GPR7 antag: 24; DNA FID counter-1: 1; GRK2 inh: 6; HCV core dimer: -3

How did CC(=O)N1N=C(c2ccc(C)o2)CC1c1cccc(F)c1 (stereo unspecified) do in these assays?
NS3 helicase inh: 8; DAGLB inhibitor: 1; GPR7 antag: -6; DNA FID counter-1: -5; GRK2 inh: 1; HCV core dimer: 2

What do the screens show for `Cc1ccc(S(=O)(=O)/N=C2/NC(=O)/C(=C\c3ccco3)S2)cc1`?
NS3 helicase inh: 38*; DAGLB inhibitor: 13; GPR7 antag: -4; DNA FID counter-1: -21; GRK2 inh: 2; HCV core dimer: 8; NS3 hel confirm: 67*; DNA FID counter-2: -3

What do the screens show for `Cc1ccc(-n2cc(CN3CCC(CO)(Cc4cccc(C(F)(F)F)c4)CC3)cn2)cc1`?
NS3 helicase inh: -69; DAGLB inhibitor: 1; GPR7 antag: 10; DNA FID counter-1: 34; GRK2 inh: 0; HCV core dimer: -14

Results for N#C/C(=C/c1cn(-c2ccccc2)nc1-c1cccc(S(=O)(=O)N2CCOCC2)c1)C(=O)NCc1ccco1 ?
NS3 helicase inh: 7; DAGLB inhibitor: -4; GPR7 antag: 1; DNA FID counter-1: -2; GRK2 inh: 2; HCV core dimer: 1

Results for Cc1ccc(C(=O)N/N=C\c2ccc(-c3ccc(Cl)c(Cl)c3)o2)cn1 ?
NS3 helicase inh: 69*; DAGLB inhibitor: 3; GPR7 antag: -5; DNA FID counter-1: -26; GRK2 inh: 1; HCV core dimer: 4; NS3 hel confirm: -7; DNA FID counter-2: -7

Results for CCN(CC)S(=O)(=O)c1cc(OC)ccc1N=Nc1ccc(O)c2ncccc12 ?
NS3 helicase inh: 50*; DAGLB inhibitor: 20; GPR7 antag: -9; DNA FID counter-1: -24; GRK2 inh: 1; NS3 hel confirm: 68*; DNA FID counter-2: -3

How did Clc1ccccc1C1=CC(c2ccco2)n2ncnc2N1 (stereo unspecified) do in these assays?
NS3 helicase inh: 41*; DAGLB inhibitor: -7; GPR7 antag: -12; DNA FID counter-1: -11; GRK2 inh: 0; HCV core dimer: -3; NS3 hel confirm: 5; DNA FID counter-2: -12

Results for S=c1nc[nH]c2c1cnn2Cc1ccccc1 ?
NS3 helicase inh: 41*; DAGLB inhibitor: 0; GPR7 antag: 6; DNA FID counter-1: -6; GRK2 inh: 2; NS3 hel confirm: 2; DNA FID counter-2: -4

How did O=C(CNS(=O)(=O)c1ccccc1)OCC(=O)c1ccc(Br)cc1 do in these assays?
NS3 helicase inh: 3; DAGLB inhibitor: -2; GPR7 antag: -9; DNA FID counter-1: -14; GRK2 inh: 1; HCV core dimer: 1

What do the screens show for `NC(=O)[C@@H]1CCCN1C(=O)[C@@H](Cc1cnc[nH]1)NC(=O)[C@@H]1CCC(=O)N1`?
DAGLB inhibitor: -3; GRK2 inh: 3

What do the screens show for `CC(C)Cc1nc(SCC(=O)N2CCCCC2)c2c(=O)n(C)c(=O)n(C)c2n1`?
NS3 helicase inh: -1; DAGLB inhibitor: 1; GPR7 antag: -1; DNA FID counter-1: -53; GRK2 inh: 1; HCV core dimer: 6

How did O=C(Nc1nc2c(Cl)c(Cl)ccc2s1)C1CC1 do in these assays?
NS3 helicase inh: 41*; DAGLB inhibitor: -7; GPR7 antag: 11; DNA FID counter-1: -20; GRK2 inh: 2; HCV core dimer: -6; NS3 hel confirm: 2; DNA FID counter-2: -12

Compound activity deposited in PubChem BioAssay by several laboratories.
